Measured values reported in ChEMBL document CHEMBL1143230, “5-Substituted 2-aminothiophenes as A1 adenosine receptor allosteric enhancers” (Bioorg Med Chem, 2008).

Key:
Conditions in all cases: CHO-K1
[1] = target: T1, Adenosine receptor A1 (Homo sapiens) (UniProt P30542); assay: Activity at human adenosine A1 receptor expressed in CHOK1 cells assessed as agonist-receptor ternary complex remaining by […]; type: functional, cell-based
T1 sequence (whole entry): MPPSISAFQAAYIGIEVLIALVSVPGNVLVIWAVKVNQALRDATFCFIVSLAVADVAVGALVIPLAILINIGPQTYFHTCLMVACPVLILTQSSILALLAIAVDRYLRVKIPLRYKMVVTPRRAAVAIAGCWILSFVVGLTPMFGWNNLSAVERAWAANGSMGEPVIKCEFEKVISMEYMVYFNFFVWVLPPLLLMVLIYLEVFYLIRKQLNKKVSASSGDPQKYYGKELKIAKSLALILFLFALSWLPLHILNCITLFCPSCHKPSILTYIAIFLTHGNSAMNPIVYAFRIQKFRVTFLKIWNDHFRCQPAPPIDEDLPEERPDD
Method in brief: (§1)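 Membranes from CHO-K1 cells stably expressing hA1AR, 10 ug protein. Phase 2: vehicle or enhancer for 30 min. Phase 3: 100 uM BW-1433 plus 25 uM GTPgammaS for 10 min. Score = % specific binding remaining. ED50 and maximal score from hyperbolic fit over 0.1–50 uM, N = 2–3.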

[2] = target: T1, Adenosine receptor A1 (Homo sapiens); assay: Activity at human adenosine A1 receptor expressed in CHOK1 cells assessed as agonist-receptor ternary complex remaining by […] after 10 mins; type: functional, cell-based; set-up: concentration or dose not given beside the values; method in brief: as §1
[3] = target: T1, Adenosine receptor A1 (Homo sapiens); assay: Displacement of [3H]CPX from human adenosine A1 receptor expressed in CHOK1 cells at 10 uM relative to control; type: cell-based
Method in brief: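 Membranes from CHO-K1 cells expressing human A1 receptor, resuspended at 400 ug/mL in HE buffer with 1 U/mL adenosine deaminase. Incubated with [3H]CPX (2 nM in the added buffer) and 10 uM enhancer (final) for 90 min at room temperature. Non-specific binding defined with 100 uM NECA. Filtration, scintillation counting, triplicate, expressed as % inhibition versus control binding.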

ED50 [1] [µM]	Activity [2] [%]	inhibition [3] [%]	SMILES
> 10	4.8	25.6	CC(=O)c1ccc(-c2sc(N)c(C(=O)c3ccccc3)c2-c2cccc(C(F)(F)F)c2)cc1
> 10	22.2	87.1	Nc1sc(Cl)c(-c2cccc(C(F)(F)F)c2)c1C(=O)c1ccccc1
> 10	0	91	CCOC(=O)c1c(N)sc(-c2ccc(-c3ccncc3)cc2)c1-c1cccc(C(F)(F)F)c1
> 10	17.5	81.5	CCOC(=O)c1c(N)sc(-c2ccc(OC)cc2)c1-c1cccc(C(F)(F)F)c1
> 10	53.5	47.5	Nc1sc(Br)c(-c2cccc(C(F)(F)F)c2)c1C(=O)c1ccccc1
2.3	18.1	82.4	Nc1sc(-c2ccccc2)c(-c2cccc(C(F)(F)F)c2)c1C(=O)c1ccccc1
> 10	7.4	65.2	COc1ccc(-c2sc(N)c(C(=O)c3ccccc3)c2-c2cccc(C(F)(F)F)c2)cc1
15.8	76.8	61.1	Nc1scc(-c2cccc(C(F)(F)F)c2)c1C(=O)c1ccccc1
> 10	13.2	83.6	CCOC(=O)c1c(N)sc(-c2ccccc2)c1-c1cccc(C(F)(F)F)c1
> 10	14.8	48.5	CCOC(=O)c1c(N)sc(-c2ccc(C(F)(F)F)cc2)c1-c1cccc(C(F)(F)F)c1
> 10	10.3	71.4	CCOC(=O)c1c(N)sc(-c2ccc([N+](=O)[O-])cc2)c1-c1cccc(C(F)(F)F)c1
> 10	14.4	68.9	CCOC(=O)c1c(N)sc(-c2cccc(C(C)=O)c2)c1-c1cccc(C(F)(F)F)c1
9.4	7.8	93	CCOC(=O)c1c(-c2cccc(C(F)(F)F)c2)csc1N
> 10	22.5	59.1	Nc1sc(-c2ccc(Cl)cc2)c(-c2cccc(C(F)(F)F)c2)c1C(=O)c1ccccc1
> 10	28.5	64.6	CCOC(=O)c1c(N)sc(-c2ccc(C(C)=O)cc2)c1-c1cccc(C(F)(F)F)c1
6.6	57	58.4	CCOC(=O)c1c(N)sc(-c2ccc(Cl)cc2)c1-c1cccc(C(F)(F)F)c1
> 10	18.5	33.1	CC(=O)c1cccc(-c2sc(N)c(C(=O)c3ccccc3)c2-c2cccc(C(F)(F)F)c2)c1
> 10	23.7	34.8	Nc1sc(-c2ccc([N+](=O)[O-])cc2)c(-c2cccc(C(F)(F)F)c2)c1C(=O)c1ccccc1
